The source made the active and inactive calls. No cut-off for these calls is given here.

Assay [1] deals with T1, Polyunsaturated fatty acid 5-lipoxygenase (Homo sapiens) (UniProt P09917).
T1 sequence (whole entry): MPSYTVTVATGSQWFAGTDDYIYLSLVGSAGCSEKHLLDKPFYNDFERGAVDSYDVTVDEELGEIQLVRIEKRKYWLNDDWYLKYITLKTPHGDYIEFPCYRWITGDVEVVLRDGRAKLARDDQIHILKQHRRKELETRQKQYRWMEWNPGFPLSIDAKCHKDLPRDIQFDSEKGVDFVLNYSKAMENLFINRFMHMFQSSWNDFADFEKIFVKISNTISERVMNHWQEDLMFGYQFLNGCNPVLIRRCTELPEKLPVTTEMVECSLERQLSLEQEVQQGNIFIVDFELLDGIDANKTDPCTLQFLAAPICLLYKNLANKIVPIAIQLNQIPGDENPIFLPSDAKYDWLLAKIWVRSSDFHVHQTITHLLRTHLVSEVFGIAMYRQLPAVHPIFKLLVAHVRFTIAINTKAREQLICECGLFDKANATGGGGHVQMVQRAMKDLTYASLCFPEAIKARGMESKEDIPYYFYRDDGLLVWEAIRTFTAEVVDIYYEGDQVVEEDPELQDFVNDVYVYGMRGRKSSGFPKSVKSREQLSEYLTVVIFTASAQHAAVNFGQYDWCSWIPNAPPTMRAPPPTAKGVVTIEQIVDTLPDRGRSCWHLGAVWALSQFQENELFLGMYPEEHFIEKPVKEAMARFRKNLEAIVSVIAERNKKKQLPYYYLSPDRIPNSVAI
The assay is described as follows: Inhibition of human recombinant 5-LOX expressed in Escherichia coli BL21 using arachidonic acid as substrate assessed as remaining enzyme activity by measuring LTB4 formation at 1 uM preincubated for 15 mins measured after 10 mins by HPLC analysis. In a few lines: (§1)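 Human recombinant 5-LOX expressed in E. coli BL21 (pT3-5LO) at 37 °C, purified, and used immediately. 0.5 µg enzyme in PBS/EDTA preincubated with compound for 15 min at 4 °C, then prewarmed 30 s at 37 °C. Reaction started with 2 mM CaCl₂ plus 20 µM arachidonic acid, run 10 min at 37 °C, and metabolites analyzed by HPLC. Mean ± S.E.M., n = 3–4.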

For assay [2], the target named is T2, Polyunsaturated fatty acid 5-lipoxygenase (Homo sapiens, UniProt P09917).
T2 sequence (P09917 whole entry): T1 sequence (whole entry)
The assay is described as follows: Inhibition of human recombinant 5-LOX expressed in Escherichia coli BL21 using arachidonic acid as substrate assessed as LTB4 formation preincubated for 15 mins measured after 10 mins by HPLC analysis. An outline of the steps: as §1

Assay [3] addresses T2, Polyunsaturated fatty acid 5-lipoxygenase. The assay is described as follows: Inhibition of 5-LOX in human intact polymorphonuclear leukocytes preincubated for 15 mins with CaCl2, A23187 measured after 10 mins by HPLC analysis. An outline of the steps: (§2)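 Human PMNL isolated from blood of healthy adult donors. 5 × 10⁶ cells in 1 ml PG buffer preincubated with compound for 15 min at 37 °C, then stimulated with 1 mM CaCl₂ plus 2.5 µM A23187. After 10 min at 37 °C, stopped with methanol, centrifuged, and supernatant products analyzed by HPLC. Mean ± S.E.M., n = 3–4.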

The target of assay [4] is T1, Polyunsaturated fatty acid 5-lipoxygenase (Homo sapiens). The assay is described as follows: Inhibition of 5-LOX in human intact polymorphonuclear leukocytes assessed as remaining enzyme activity at 10 uM preincubated for 15 mins with CaCl2, A23187 measured after 10 mins by HPLC analysis. In a few lines: as §2
For assay [5] the target is unchanged. The assay is described as follows: Inhibition of human recombinant 5-LOX expressed in Escherichia coli BL21 using arachidonic acid as substrate assessed as remaining enzyme activity by measuring LTB4 formation at 10 uM preincubated for 15 mins measured after 10 mins by HPLC analysis. In a few lines: as §1
Assay [6] addresses T3, Prostaglandin E synthase (Homo sapiens) (UniProt O14684).
T3 sequence (whole entry): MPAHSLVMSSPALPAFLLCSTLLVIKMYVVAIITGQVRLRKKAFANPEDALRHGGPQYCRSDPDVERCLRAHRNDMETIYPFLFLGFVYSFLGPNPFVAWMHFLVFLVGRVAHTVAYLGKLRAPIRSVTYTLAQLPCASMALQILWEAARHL
The assay is described as follows: Inhibition of IL-1beta-activated m-PGES-1 in microsome of human A549 cells assessed as remaining enzyme activity by measuring PGE2 formation at 10 uM preincubated for 15 mins followed by PGH2 addition measured after 1 min by RP-HPLC analysis. The assay is classed as cell-based. An outline of the steps:
(§3)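 Microsomes from A549 cells prepared by sonication and differential centrifugation (10,000 g, then 174,000 g), stored at −80 °C. Diluted in 0.1 M potassium phosphate pH 7.4 with 2.5 mM glutathione and preincubated with compound (DMSO vehicle, 1% final) 15 min at 4 °C. Started with 20 µM PGH₂ (final), run 1 min at 4 °C, stopped with FeCl₂/citric acid plus 11β-PGE₂ internal standard. PGE₂ isolated by C18 SPE and quantified by RP-HPLC with UV at 195 nm. IC50 from three determinations at 0.1, 1 and 10 µM.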

Assay [7] deals with Mus musculus. The experiment in a line: Antiinflammatory activity in ICR mouse assessed as reduction in carrageenan-induced paw oedema volume at 4 mg/kg, ip administered 30 mins before carrageenan challenge measured after 4 hrs by hydroplethysmometer. The assay is classed as functional. The arrangement: scale not given: the % may be the effect or the level left. In a few lines:
(§4)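 Male ICR mice, 8 weeks, housed 5 per cage with 12:12 h light:dark cycle, 22 ± 1 °C, 60 ± 10% humidity, acclimatized at least 1 week. Compounds given i.p. (1–4 mg/kg; zileuton reference 20 mg/kg) 30 min before intraplantar carrageenan. Hind paw volume increase (oedema) followed for 6 h versus vehicle-treated group. Mean ± SEM, n = 6–8 per group.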

Assay [8] has as its target T3, Prostaglandin E synthase (Homo sapiens). The experiment in a line: Inhibition of IL-1beta-activated m-PGES-1 in microsome of human A549 cells assessed as PGE2 formation at 10 uM preincubated for 15 mins followed by PGH2 addition measured after 1 min by RP-HPLC analysis. The assay is classed as cell-based. An outline of the steps: as §3
In another assay the target is T4, Prostaglandin E synthase (Homo sapiens, UniProt O14684).
T4 sequence (O14684 whole entry): T3 sequence (whole entry)
The experiment in a line: Inhibition of IL-1beta-activated m-PGES-1 in microsome of human A549 cells assessed as PGE2 formation preincubated for 15 mins followed by PGH2 addition measured after 1 min by RP-HPLC analysis. The assay is classed as cell-based. An outline of the steps: as §3

Assay [9] concerns Mus musculus. The experiment in a line: Antiinflammatory activity in ICR mouse assessed as reduction in carrageenan-induced paw oedema volume at 1 to 4 mg/kg, ip administered 30 mins before carrageenan challenge measured after 2 to 4 hrs by hydroplethysmometer relative to vehicle-treated control. The assay is classed as functional, organism-based. In a few lines:
as §4
In general terms: In the carrageenan paw model, swelling and tenderness develop within hours.

For assay [10], the system named is Mus musculus. The experiment in a line: Antiinflammatory activity in ICR mouse assessed as reduction in carrageenan-induced paw oedema volume at 20 mg/kg, ip administered 30 mins before carrageenan challenge measured after 0 to 6 hrs by hydroplethysmometer. The assay is classed as functional. The arrangement: scale not given: the % may be the effect or the level left. An outline of the steps: as §4

The term IC50 denotes the midpoint of a concentration-inhibition curve. As to `CCOC(=O)c1c(CSc2cc(C)cc(C)c2)[nH]c2c1cc(O)c1ccccc12`, the Activity in assay [1] amounted to 63%. For the same compound, the figures for the IC50 in assay [2] and in assay [3] were above 1000 nM and 290 nM, respectively.
As to `CCOC(=O)c1c(CSc2ccccc2Cl)n(C)c2c1cc(OC)c1ccccc12`, the Activity in [4] amounted to 97.6%; in assay [5], 98.7%. Also, the IC50 in assay [2] and in assay [3] was above 10000 nM in each case.
A word on the inhibition: it is the share of the control response that was lost under treatment. For the compound `CCOC(=O)c1c(CSc2c(C)cc(C)cc2C)n(C)c2ccc(O)cc12`, the Activity in assay [6] is 87.3%; in the assay on Mus musculus [7], 60.9%. Besides, in assay [8], the inhibition came to 27.8%.
`CCOC(=O)c1c(CSc2cccc(Cl)c2Cl)[nH]c2c1cc(O)c1ccccc12`: the Activity in assay [1] came out at 72%. Also, the IC50 in [2] was above 1000 nM; in assay [3] it was 657 nM.
Regarding `CCOC(=O)c1c(CSc2c(Cl)cccc2Cl)[nH]c2c1cc(O)c1ccccc12`, the Activity with Mus musculus [7] was determined as 9.1%. Besides, the IC50 was found to be 170 nM in assay [2], 1330 nM on Prostaglandin E synthase and 190 nM in assay [3]. In the assay on Mus musculus [9], the outcome was inactive.
Consider `CCOC(=O)c1c(CSc2ccccc2Cl)n(CC)c2c1cc(OCC)c1ccccc12`, for which the figures for the Activity in assay [4] and in [5] were 95.5% and 99.4%, respectively. Moreover, the IC50 in assay [2] and in assay [3] was above 10000 nM each time.
Turning to `CC(c1cc2ccccc2s1)N(O)C(N)=O` (configuration not stated) [ZILEUTON], the Activity in the assay with Mus musculus [10] worked out at 38.2%.
Consider `CCOC(=O)c1c(CSc2cccc(Cl)c2)[nH]c2c1cc(O)c1ccccc12`, for which the Activity in assay [1] is 63.8%. Also, the IC50 in assay [2] was above 1000 nM; in assay [3], 257 nM.
Take `CCOC(=O)c1c(CSc2ccccc2C)[nH]c2c1cc(O)c1ccccc12`: the values for the IC50 in assay [2] and in assay [3] were 330 nM and 255 nM, respectively.
The like results for `CCOC(=O)c1c(CSc2ccccc2Cl)[nH]c2c1cc(O)c1ccccc12` were, in that order, 820 nM and 182 nM.
As for `CCOC(=O)c1c(CSc2ccccc2Cl)n(C)c2c1cc(O)c1ccccc12`, the Activity in assay [4] is 61.9%; in [5] it was 81.4%. The IC50 in assay [2] and in assay [3] was above 10000 nM each time.
As to `CCOC(=O)c1c(CSc2c(C)cc(C)cc2C)[nH]c2c1cc(O)c1ccccc12`, in the assay on Mus musculus [7], the Activity came to 77.4%. Further, the IC50 stood at 200 nM in [2], 1930 nM at Prostaglandin E synthase and 370 nM in assay [3].
On to `CCOC(=O)c1c(CSc2ccc(Cl)c(Cl)c2)[nH]c2c1cc(O)c1ccccc12`, for which the IC50 in assay [2] is 930 nM; in assay [3], 237 nM.
As to `CCOC(=O)c1c(CSc2c(C)cccc2C)[nH]c2c1cc(O)c1ccccc12`, in assay [1], the Activity is 65.9%. Besides, the figures for the IC50 in assay [2] and in [3] were above 1000 nM and 170 nM, respectively.
In the case of `CCOC(=O)c1c(CSc2ccccc2Cl)[nH]c2c1cc(OC)c1ccccc12`, the IC50 in assay [2] was determined as 1740 nM; in assay [3], 1150 nM.
On to `CCOC(=O)c1c(CSc2ccccc2Cl)[nH]c2c1cc(OCC)c1ccccc12`, for which the figures for the IC50 in assay [2] and in assay [3] were 2040 nM and 1260 nM, respectively.
On to `CCOC(=O)c1c(CSc2cc(Cl)cc(Cl)c2)[nH]c2c1cc(O)c1ccccc12`, for which the Activity in the assay with Mus musculus [7] came to 60%. Moreover, the IC50 stood at 220 nM in [2], 13800 nM at Prostaglandin E synthase and 240 nM in assay [3]. For the same compound, the result in the assay with Mus musculus [9] was Active.

These data come from ChEMBL document CHEMBL3758140, “Exploring the role of chloro and methyl substitutions in 2-phenylthiomethyl-benzoindole derivatives for 5-LOX enzyme inhibition” (Eur J Med Chem, 2016).
